ABCG2 inh: human ABCG2 inhibition, ABCB1 as counter-screen. IgMXP3 cells, JC-1 efflux, flow cytometry. actives 0.1% (n = 190,000). inhibition, % at 6.6 µM;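 active means inhibition above 80%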;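 further: 0% = DMSO and 100% = nicardipine control wells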
Target sequence (Q9UNQ0 whole entry, looked up): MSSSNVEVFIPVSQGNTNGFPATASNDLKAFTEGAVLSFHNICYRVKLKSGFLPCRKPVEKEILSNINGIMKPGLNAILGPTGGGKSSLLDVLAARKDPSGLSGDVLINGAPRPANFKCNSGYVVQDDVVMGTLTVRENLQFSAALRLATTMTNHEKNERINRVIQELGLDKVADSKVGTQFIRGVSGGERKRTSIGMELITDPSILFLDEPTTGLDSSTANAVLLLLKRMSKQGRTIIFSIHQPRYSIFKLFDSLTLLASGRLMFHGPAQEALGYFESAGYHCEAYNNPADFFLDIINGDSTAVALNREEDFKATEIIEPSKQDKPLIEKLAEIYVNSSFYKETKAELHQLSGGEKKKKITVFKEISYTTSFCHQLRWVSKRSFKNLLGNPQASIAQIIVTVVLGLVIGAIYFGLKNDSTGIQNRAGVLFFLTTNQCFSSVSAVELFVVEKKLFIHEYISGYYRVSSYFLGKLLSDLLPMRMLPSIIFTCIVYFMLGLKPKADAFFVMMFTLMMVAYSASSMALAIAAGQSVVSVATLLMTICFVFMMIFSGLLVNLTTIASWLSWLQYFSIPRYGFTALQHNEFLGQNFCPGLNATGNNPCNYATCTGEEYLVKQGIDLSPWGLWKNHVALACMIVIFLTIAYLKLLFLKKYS
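material = IgMXP3 (ABCG2) plus far-red-tagged CCRF-Adr (ABCB1) cells | amount = 3 million cells/mL, equal mix of both lines | also added = JC-1 transporter substrate | dosing = one concentration, 6.6 µM final | schedule = 10 min at 25 °C | measured by = flow cytometric JC-1 green MFI at 530 nm | read-out basis = percent efflux inhibition, scaled nicardipine 100% to DMSO 0%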
Arbovirus inh: blocks arbovirus infection; arbovirus infection cell-based antiviral screen; inhibition, % at 10 µM; actives 0.37% (n = 200,000); AID 1251; in the data active means inhibition above about 30%
RAM network inh: blocks the yeast RAM network; S. cerevisiae dse1pr::URA3 reporter, 5-FOA growth OD615, 2 d; analog-sensitive cbk1-as2 kinase mutant strain; inhibition, % at 50 µM; actives 1.8% (n = 190,000);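 active means inhibition above a set limit, 3 SD over mean compound inhibition, cut at about 8.4% in these data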;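 further: 0% = DMSO-only wells with no growth and 100% = 10 µM 1-NA-PP1 full growth; inhibition rescues growth on 5-FOA so higher OD means more RAM inhibition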
ABCB1 inh: human ABCB1 inhibition, ABCG2 as counter-screen; P08183; CCRF-Adr cells, JC-1 efflux, flow cytometry; inhibition, % at 6.6 µM; actives 0.067% (n = 190,000); in the data active means inhibition above about 40%;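 further: 0% = vehicle and 100% = reference inhibitor; higher value means more JC-1 retained so stronger ABCB1 efflux block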
RAM efflux-def: restores 5-FOA growth of efflux-deficient yeast | shares compounds with RAM network inh | S. cerevisiae efflux-deficient reporter strain, 5-FOA growth OD615, 2 days | max inhibition, % | 1,200 tested, under 10 active | AID 1305; call rule not given here;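 further: plate controls were vehicle for no effect and reference inhibitor for full effect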
* marks the source's active call; other numbers are inactive results; + = active, no number. Compounds with a hit are over-represented: about 2.3% of the library has one in this group of screens.

SMILES | ABCG2 inh | Arbovirus inh | RAM network inh | ABCB1 inh | others
Cc1cccc(C)c1NC(=O)Cn1nnc(-c2ccc(N3CCOCC3)cc2)n1 | 0 | -7 | 5 | 0
Cc1ccc(C(=O)Nc2ccccc2Oc2ccccc2)cc1[N+](=O)[O-] | 4 | -7 | 11* | 0
Cc1ccc(S(=O)(=O)N(CC(=O)NC2CCCCCC2)c2ccccc2F)cc1 | 1 | -3 | 5 | 0
N#CC(Nc1ccccc1)c1ccccc1OCc1ccccc1 (stereo not drawn) | 2 | -24 | 14* | 0 | RAM efflux-def=1
O=C(Oc1oc(-c2ccco2)nc1C=Nc1ccc(Cl)cc1)c1ccco1 | 1 | -3 | 1 | 0
COc1ccc(/C=C(/C#N)C(=O)Nc2cccnc2)cc1OC | 20 | -6 | 1 | -2
CCn1c(=NC(=O)c2cccc(N3C(=O)CCC3=O)c2)sc2c(OC)ccc(OC)c21 | 0 | 7 | 11* | 0 | RAM efflux-def=3
CSC1=N/C(=C\c2cccnc2)C(=O)N1c1ccccc1 | 11 | -4 | -1 | 0
COc1ccc(-c2nc3ccccc3c(=O)n2CCOc2cc(C)ccc2C)cc1 | 0 | 19 | 14* | 1 | RAM efflux-def=5
CC(C)NC(=O)CC(c1ccccc1)c1cc(Br)ccc1O (stereo not drawn) | 1 | 1 | -1 | 0
O=S(=O)(NCC1CCCO1)c1cc(Br)c(Br)s1 (stereo not drawn) | 0 | 10 | 0 | 0
COc1ccc(/C=N/NC(=O)C2COc3ccccc3O2)cc1OC (stereo not drawn) | 0 | -1 | 1 | 0
COc1cccc(CN(Cc2ccccc2F)S(=O)(=O)c2ccc(S(=O)(=O)NCc3ccccc3)cc2)c1 | 2 | -16 | 18* | 1 | RAM efflux-def=4
O=C(CCCSc1nnc(SCCCC(=O)c2ccc(F)cc2)s1)c1ccc(F)cc1 | 1 | -5 | 14* | 1 | RAM efflux-def=4
Cc1cc(NC(=O)c2ccco2)no1 | 1 | -3 | 0 | 0
Cc1ccc(NC(=O)Cc2ccc(Cl)c(Cl)c2)cc1S(=O)(=O)N(C)C | 2 | -23 | 12* | 0 | RAM efflux-def=3
CCOC(=O)c1c(CN(C)C)n(-c2ccc(C)cc2)c2cc(Br)c(O)cc12 | 4 | -5 | 0 | 1
Brc1ccc(Cn2c(-c3ccc(Br)o3)nc3ccccc32)o1 | 7 | -3 | 13* | 0 | RAM efflux-def=3
O=C(Nc1ccccc1)C1=C[C@H](C2CCCCC2)C[C@H](OCc2ccc(CO)cc2)O1 | 6 | -17 | 14* | 4 | RAM efflux-def=5
Cc1cccc(Nc2nnc(SCC(=O)NCc3cccs3)s2)c1C | -5 | 0 | -1 | 0
COc1ccc(C(=O)/C=C/Nc2ccc(S(=O)(=O)Nc3ncccn3)cc2)cc1 | -4 | 4 | 12* | 0 | RAM efflux-def=6
CC(C)=CCc1c(O)c(CC=C(C)C)c2c(c1O)C(=O)CC(c1ccc(O)cc1)O2 (stereo not drawn) | 7 | -5 | 13* | 0 | RAM efflux-def=5
CSc1nc2ccccc2cc1/C=C(\C#N)c1ccccc1 | 1 | -20 | 6 | 0
CSc1ncc(Cl)c(C(=O)Nc2cccc(C)c2)n1 | 69 | 3 | 4 | 21
O=C(CCCn1c(SCc2cccc(F)c2)nc2ccccc2c1=O)NCC1CCCO1 (stereo not drawn) | 8 | -1 | 16* | 2 | RAM efflux-def=1
SMILES | ABCG2 inh | Arbovirus inh | RAM network inh | ABCB1 inh | others
CCc1cc2c(=O)[nH]cnc2s1 | 1 | 1 | 1 | 0
CCOc1ccccc1-c1nnc(SCC(=O)Nc2ccccc2)o1 | 5 | 4 | 10* | 1
CCn1cc(C(=O)OCC(=O)c2ccccc2)c(=O)c2ccc(C)nc21 | 9 | 1 | 18* | 1 | RAM efflux-def=2
CSc1ccccc1NC(=O)CN(c1cc(C)cc(C)c1)S(C)(=O)=O | -2 | -2 | -1 | 0
CCCCCCCCC(=O)NNC(=O)c1c(O)c2ccccc2n(CC)c1=O | 3 | -21 | 13* | 1 | RAM efflux-def=1
CSc1ccc(NC(=O)Nc2cccn(Cc3ccccc3F)c2=O)cc1 | 0 | 9 | 6 | 0
O=S(=O)(NCCc1csc(-c2ccc(C(F)(F)F)cc2)n1)c1ccc2c(c1)OCCO2 | 4 | -23 | 12* | 0 | RAM efflux-def=2
Cc1ccc(CSc2nc3ccccc3c(=O)n2Cc2ccco2)cc1 | 0 | 13 | 14* | 0 | RAM efflux-def=4
O=C1CC(N2CCC(c3nc4ccccc4o3)CC2)C(=O)N1 (stereo not drawn) | 1 | -3 | 2 | 0
O=C(NCC(c1cccnc1)N1CCOCC1)c1ccco1 (stereo not drawn) | 0 | 11 | 0 | 0
CCN(CC)S(=O)(=O)c1ccc(N2CCOCC2)c(NC(=O)CCC2CCCCC2)c1 | 18 | -19 | 14* | 8 | RAM efflux-def=2
Cc1ccc(C(=O)NC(C)c2ccc(F)cc2)cc1 (stereo not drawn) | 28 | 1 | -1 | 1
CS(=O)(=O)Nc1ccc(C(=O)Nc2ccccc2Sc2ccccc2)cc1 | 2 | 13 | 12* | 0 | RAM efflux-def=1
C=CCc1cccc(/C=N/NC(=O)CCCNc2ccc(C)cc2)c1O | 14 | -27 | 1 | 1
Cc1nn2c3c(cnc2c1-c1ccccc1)C(=O)CC(c1ccccc1)C3 (stereo not drawn) | 5 | -1 | 3 | 2
CCOC(=O)c1cc(CC)sc1NC(=O)Cc1ccccc1 | 0 | 8 | 0 | 0
CC(C)c1nnc(SCC(=O)N2CCc3ccccc32)n1C | 2 | 2 | 1 | 0
N#CC(C#N)=CC1=C2OC(c3ccccc3)=CC(c3ccccc3)=C2CCC1 | 2 | 1 | 10* | 0
C=C(C)CSc1nnc([C@@H](NC(=O)OC(C)(C)C)C(C)CC)o1 (stereo partly drawn) | 15 | 1 | 3 | 1
O=[N+]([O-])c1ccccc1OCc1nc(-c2cccs2)no1 | 6 | 22 | 2 | 0
CCn1c(C(C)NC(=O)Cc2ccccc2)nc2ccccc21 (stereo not drawn) | -2 | 3 | 1 | 0
NC(=O)CSc1nnc(-c2ccccc2Br)n1-c1cccc(C(F)(F)F)c1 | 4 | -2 | 1 | 0
CC(C)(C)NC(=O)c1ccc(NC(=O)CSc2ccccc2)cc1 | 1 | 4 | 22* | 0 | RAM efflux-def=2
O=c1c2ccccc2nc(SCc2cccc(F)c2)n1Cc1ccco1 | 2 | 4 | 14* | 0 | RAM efflux-def=6
COC(=O)c1ccc(CSc2cc(C)c3cc(C)cc(C)c3n2)o1 | 1 | 0 | 8 | 0
COc1ccc(OCCNC(=O)c2cccc(Oc3ccc(C(F)(F)F)cc3[N+](=O)[O-])c2)cc1 | 2 | -4 | 14* | 1 | RAM efflux-def=2
Cc1ccc(S(=O)(=O)NC2CCCCC2)c2nsnc12 | -2 | 5 | 1 | 0
Cc1ccc(CSc2nnc(-c3ccc4c(c3)OCO4)o2)cc1 | 1 | 14 | 15* | 0 | RAM efflux-def=2

Assay outcomes deposited in PubChem BioAssay by several laboratories.
